Compound activity: PubChem, several laboratories
An excerpt weighted towards active compounds, which were near 5% of everything screened.
UPR XBP1 act = adaptive UPR (XBP1) activation | CHO-XBP1 luciferase reporter, IRE1-XBP1 UPR activation, luminescence; percent of tunicamycin response, DMSO as zero | activation, % at 20 µM | 330,000 compounds, 0.33% hits | AID 463104;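 active means versus positive control, 20 µM dose yields 30% or more activation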;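 further: 100% = tunicamycin at 10 µg/mL and 0% = DMSO only wells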
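Assay system: CHO-XBP1 luciferase reporter cells; Schedule: 6 h treatment, 37 °C; Detection: glow luminescence from Steady-Glo reagent; Benchmarks: high control tunicamycin 10 µg/mL final, low control DMSO vehicle only.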
Mdm2 MdmX PPI = human Mdm2/MdmX binding inhibition. SaOS-2 split-luciferase Mdm2/MdmX complementation, luminescence. O15151+Q00987. inhibition, % at 8 µM. AID 485346. 330,000 compounds, 3% hits;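 active means inhibition of at least 50% at 8 µM in the primary screen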
CSC inhib = cancer stem cell inhibition | cancer stem cell-like cells viability, luminescence | inhibition, % at 7.5 µM | 300,000 compounds, 1.1% hits | AID 2717; in the data active means inhibition above about 75%; inconclusive means no clear call, values can overlap the other calls; tested in HMLE shEcad cells
Beta apoptosis = blocks beta cell apoptosis. INS-1E cytokine-induced death, ATP luminescence, 48 h; percent of positive-control rescue, neutral wells zero. protection from apoptosis, % (concentration not given with the values). 300,000 compounds, 0.8% hits. AID 435005;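 active means Every replicate reaches about 75%, or at least half do and their mean reaches it too, limit read from the data; inconclusive means At least half of replicates reach the limit but their mean does not; inactive means Under half of replicates reach the limit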;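 further: 0% = cytokine-treated negative control wells and 100% = positive control rescue; higher means more ATP so stronger rescue from cytokine killing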
T cruzi repl = T. cruzi replication inhibition; T. cruzi beta-gal in NIH3T3, luminescence, 90 h; inhibition, % (test concentration not listed); 300,000 compounds, 1.4% hits; AID 1885;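 active means mean inhibition across valid replicates above about 55%, limit read from the data; inconclusive means mean below that limit but half or more replicates reach it; inactive means mean below it, under half of replicates reach it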;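 further: signal also drops with host cell toxicity which is not excluded here; 0% = plate median of DMSO wells and 100% = zero luminescence signal; higher percent means less beta-gal luminescence so fewer parasites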
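Read-out: Parasite load inhibition, % | Test system: Mouse NIH/3T3 fibroblasts infected with β-gal-expressing T. cruzi Tulahuen C4 | Amount: 5,000 cells/well | Medium: DMEM, 2% fetal bovine serum | Signal: GalScreen β-gal luminescence, detergent lysis, 60 min | Timing: 3 h attach, ≥90 h co-culture | Also added: Tulahuen C4 trypomastigotes, 5000/well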
CHOP UPR activ = activators of apoptotic arm of unfolded protein response (CHOP); CHO-CHOP luciferase reporter, UPR activation, luminescence; percent of tunicamycin response over DMSO baseline; activation, % at 10 µM; 330,000 compounds, 0.34% hits; AID 449763;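 active means at 10 µM dose, activation of 40% or more, normalized to positive control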;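 further: 100% = tunicamycin at 10 µg/mL and 0% = DMSO alone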
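System: CHO-CHOP luciferase reporter cell line; amount: 500 cells/well; buffer or medium: F12 medium containing 10% fetal bovine serum; incubation: 6 h compound exposure at 37 °C after overnight seeding; measured by: luciferase luminescence after 10 min with Steady-Glo reagent; evaluation: % reporter activation, DMSO baseline versus tunicamycin full activation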
XBP1 UPR conf = confirmation of adaptive unfolded protein response (XBP1) activators. shares compounds with UPR XBP1 act. CHO-XBP1 IRE1-XBP1 luciferase reporter, luminescence. activation, % at 20 µM. 1,000 compounds, 63% hits. AID 485299;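 active means reporter signal at least 30% of the positive control's activation in two or more of four replicate wells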;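 further: plate controls were DMSO negative control for no effect and tunicamycin 10 µg/mL positive control for full effect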
Mdm2-MdmX conf = confirmation of human Mdm2/MdmX interaction inhibitors | shares compounds with Mdm2 MdmX PPI | 10,000 compounds, 55% hits | Mdm2-MdmX binding, luminescent assay | AID 489028 | inhibition, % at 8 µM; in the data active means inhibition above about 40%
Full FLuc ctr = inhibits full-length luciferase, flagging false Mdm2/MdmX hits. shares compounds with Mdm2 MdmX PPI. AID 504607. SaOS-2 full-length luciferase counterscreen, luminescence. 6,200 compounds, 77% hits. inhibition, % at 8 µM;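 active means mean inhibition at 8 µM reaching about 37%, which flags the compound as non-specific, limit read from the data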;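 further: p53-null SaOS-2 cells with luciferase driven by a doxycycline-inducible promoter; compound on cells about two nights before reading with doxycycline added after day one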
An asterisk follows results filed as active; ? = inconclusive; / = no result given.

SMILES	UPR XBP1 act	Mdm2 MdmX PPI	CSC inhib	Beta apoptosis	T cruzi repl	CHOP UPR activ	XBP1 UPR conf	Mdm2-MdmX conf	Full FLuc ctr
COc1ccc(CCn2c(C3CCCCC3)nc3c(c(=O)c4ccccc4n3C)c2=O)cc1	34*	81*	?	/	?	6	82*	50*	45*
Oc1cccc(-c2nc3c4c(ncn3n2)-c2ccccc2CC42CCCC2)c1	31*	58*	111*	-4	30	5	50*	7	/
CC(C)Cn1c2c(c(=O)[nH]c1=O)C(C(F)(F)F)(C(F)(F)F)N=C(CCC1CCCCC1)N2	33*	52*	7	39	33	12	38*	71*	52*
O=C(c1ccc(-n2cccn2)cc1)N1CCN(c2ncccc2C(F)(F)F)CC1	-2	16	1	5	4	-2	/	/	/
Cn1c(/C=C/c2ccc(Cl)cc2Cl)c([N+](=O)[O-])c(=O)n(C)c1=O	38*	100*	28	2	9	26	39*	76*	11
CCCS(=O)(=O)c1c(S(=O)(=O)CCC)c2c(N)cccn2c1C(=O)c1ccc(Br)cc1	2	0	18	-4	29	1	/	/	/
Brc1cc(Br)c2ncnc(N3CCCCC3)c2c1	59*	89*	84*	13	2	-1	41*	64*	28
O=C(/C=C/c1ccccc1)NC(NC(=S)Nc1cccc(Cl)c1)C(Cl)(Cl)Cl (stereo not drawn)	51*	98*	72	/	59*	36	30*	68*	26
CCOC(=O)C1=C(O)/C(=C/c2cn(CC(=O)NCC3CCCO3)c3ccccc23)SC1=Nc1ccc(C)cc1 (stereo not drawn)	66*	99*	76*	57	/	23	31*	92*	47*
COc1cc(CN2CCN(S(=O)(=O)c3ccccc3)CC2)cc(OC)c1OC	-4	1	-17	-5	-1	2	/	/	/
Oc1cc(-c2ccc(N3CCCCC3)nc2)cc2cccnc12	56*	98*	/	96*	/	7	52*	97*	50*
O=C(NCc1ccccn1)c1coc(=O)c(Br)c1	11	12	4	5	-15	30	/	/	/
COc1ccc(C(=O)/C=C/c2ccc(O)cc2)c(O)c1C/C=C(\C)CCC=C(C)C	83*	68*	/	/	/	11	31*	-4	/
CN(C)CCCNC(=O)c1ccc(-c2nc(-c3ccc(Cl)cc3)cs2)cc1	82*	87*	100*	47	65*	9	159*	94*	28
Cc1cc(C(=O)O)sc1C	0	-26	-2	-6	15	2	/	/	/
O=Cc1cc2ccccc2nc1SCc1ccc(Cl)c(Cl)c1	34*	64*	94*	57	4	4	39*	62*	86*
CC1=CC(C)[C@H](/C=N/n2c(=O)[nH]c3c([nH]c4ccc(C)cc43)c2=O)C(C)C1 (stereo partly drawn)	87*	86*	87*	25	7	3	99*	7	/
Cc1ccc(N(CC(=O)NC2CCCC2)C(=O)CCC(=O)Nc2nc(C)cs2)cc1	0	8	13	-5	2	2	/	/	/
CCOc1cccc2sc(N(CCCN(C)C)C(=O)c3ccc(S(=O)(=O)N(CC)Cc4ccccc4)cc3)nc12	43*	84*	26	6	20	9	12	53*	68*
COc1ccc(OCCN2CCN(C(=O)c3ccc(OC)c(OC)c3)CC2)cc1	-8	0	-23	1	0	0	/	/	/
Cc1ccc(C(CNS(=O)(=O)c2ccc(Br)cc2)N2CCN(C)CC2)cc1 (stereo not drawn)	0	23	1	5	10	1	/	/	/
